Experimental data published in ChEMBL document CHEMBL1141461, “Polyene antibiotics from Streptomyces mediocidicus” (2007).
Values after ≈ are worked out from the molar mass of the structure shown.

Tests used:
Format in all cases: functional
Kluyveromyces marxianus = assay: Antifungal activity against Candida pseudotropicalis GC 3070
Outline: (§1)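 Yeast MIC by broth microdilution in RPMI-1640. Agent at final 0.03-128 µg/mL, yeast inoculum 0.5-2.5 × 10^3 cfu/mL. MIC read after 48 h incubation at 30 °C.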

Aspergillus niger = assay: Antifungal activity against Aspergillus niger GC 3091
Pichia kudriavzevii = assay: Antifungal activity against Candida Krussii GC 3067; outline: as §1
Candida albicans [1] = assay: Antifungal activity against Candida albicans GC 3066; outline: as §1
Candida parapsilosis [2] = assay: Antifungal activity against Candida parapsilosis GC 3076; details: Lodderomyces parapsilosis; outline: as §1
Diutina rugosa = assay: Antifungal activity against Candida rugosa GC 3077; outline: as §1
Aspergillus fumigatus = assay: Antifungal activity against Aspergillus fumigatus GC 3092
Candida parapsilosis [3] = assay: Antifungal activity against Candida parapsilosis GC 3075; details: Lodderomyces parapsilosis; outline: as §1
Candida tropicalis [4] = assay: Antifungal activity against Candida tropicalis GC 3081; outline: as §1
Candida parapsilosis [5] = assay: Antifungal activity against Candida parapsilosis GC 3074; details: Lodderomyces parapsilosis; outline: as §1
Candida albicans [6] = assay: Antifungal activity against Candida albicans GC 3065; outline: as §1
Clavispora lusitaniae = assay: Antifungal activity against Candida lusitaniae GC 3068; outline: as §1
Candida albicans [7] = assay: Antifungal activity against Candida albicans GC 3064; outline: as §1
Candida tropicalis [8] = assay: Antifungal activity against Candida tropicalis GC 3080; outline: as §1

MIC (Kluyveromyces marxianus)	MIC (Aspergillus niger)	MIC (Pichia kudriavzevii)	MIC (Candida albicans [1])	MIC (Candida parapsilosis [2])	MIC (Diutina rugosa)	MIC (Aspergillus fumigatus)	MIC (Candida parapsilosis [3])	MIC (Candida tropicalis [4])	MIC (Candida parapsilosis [5])	MIC (Candida albicans [6])	MIC (Clavispora lusitaniae)	MIC (Candida albicans [7])	MIC (Candida tropicalis [8])	Structure (SMILES)
8 µg/mL (≈ 6.72 µM)	> 128 µg/mL	8 µg/mL (≈ 6.72 µM)	32 µg/mL (≈ 26.9 µM)	> 128 µg/mL	8 µg/mL (≈ 6.72 µM)	> 128 µg/mL	> 128 µg/mL	32 µg/mL (≈ 26.9 µM)	128 µg/mL (≈ 108 µM)	16 µg/mL (≈ 13.4 µM)	16 µg/mL (≈ 13.4 µM)	16 µg/mL (≈ 13.4 µM)	16 µg/mL (≈ 13.4 µM)	COC(=O)/C(C)=C/C=C/C=C/CC/C=C/C(C)C(O)C(C)C(O)/C=C/C=C/C=C/C=C/C=C/C=C/CC(OS(=O)(=O)O)C(C)C(=O)CC(O)CC(O)/C=C/CC(O)CC(O)CC(O)/C=C/CC(O)CC(O)/C=C/CC(O)CC(O)CCCN (stereo not given)
2 µg/mL (≈ 1.64 µM)	4 µg/mL (≈ 3.28 µM)	2 µg/mL (≈ 1.64 µM)	4 µg/mL (≈ 3.28 µM)	16 µg/mL (≈ 13.1 µM)	4 µg/mL (≈ 3.28 µM)	> 128 µg/mL	16 µg/mL (≈ 13.1 µM)	8 µg/mL (≈ 6.57 µM)	16 µg/mL (≈ 13.1 µM)	4 µg/mL (≈ 3.28 µM)	4 µg/mL (≈ 3.28 µM)	4 µg/mL (≈ 3.28 µM)	16 µg/mL (≈ 13.1 µM)	C\C(=C/C=C/C=C/CC/C=C/C(C)C(O)C(C)C(O)/C=C/C=C/C=C/C=C/C=C/C=C/CC(OS(=O)(=O)O)C(C)C(=O)CC(O)CC(O)/C=C/CC(O)CC(O)CC(O)/C=C/CC(O)CC(O)/C=C/CC(O)CC(O)CCCNC(=N)N)C(=O)O (stereo not given) [CLETHRAMYCIN]
1 µg/mL (≈ 0.85 µM)	1 µg/mL (≈ 0.85 µM)	2 µg/mL (≈ 1.7 µM)	4 µg/mL (≈ 3.4 µM)	16 µg/mL (≈ 13.6 µM)	2 µg/mL (≈ 1.7 µM)	128 µg/mL (≈ 109 µM)	16 µg/mL (≈ 13.6 µM)	8 µg/mL (≈ 6.8 µM)	16 µg/mL (≈ 13.6 µM)	2 µg/mL (≈ 1.7 µM)	2 µg/mL (≈ 1.7 µM)	2 µg/mL (≈ 1.7 µM)	16 µg/mL (≈ 13.6 µM)	C\C(=C/C=C/C=C/CC/C=C/C(C)C(O)C(C)C(O)/C=C/C=C/C=C/C=C/C=C/C=C/CC(OS(=O)(=O)O)C(C)C(=O)CC(O)CC(O)/C=C/CC(O)CC(O)CC(O)/C=C/CC(O)CC(O)/C=C/CC(O)CC(O)CCCN)C(=O)O (stereo not given) [MEDIOMYCIN A]
1 µg/mL (≈ 0.912 µM)	1 µg/mL (≈ 0.912 µM)	1 µg/mL (≈ 0.912 µM)	1 µg/mL (≈ 0.912 µM)	2 µg/mL (≈ 1.82 µM)	1 µg/mL (≈ 0.912 µM)	16 µg/mL (≈ 14.6 µM)	4 µg/mL (≈ 3.65 µM)	2 µg/mL (≈ 1.82 µM)	2 µg/mL (≈ 1.82 µM)	1 µg/mL (≈ 0.912 µM)	2 µg/mL (≈ 1.82 µM)	1 µg/mL (≈ 0.912 µM)	2 µg/mL (≈ 1.82 µM)	C\C(=C/C=C/C=C/CC/C=C/C(C)C(O)C(C)C(O)/C=C/C=C/C=C/C=C/C=C/C=C/CC(O)C(C)C(=O)CC(O)CC(O)/C=C/CC(O)CC(O)CC(O)/C=C/CC(O)CC(O)/C=C/CC(O)CC(O)CCCN)C(=O)O (stereo not given) [MEDIOMYCIN B]

Structure (SMILES)	MIC (Kluyveromyces marxianus)	MIC (Aspergillus niger)	MIC (Pichia kudriavzevii)	MIC (Candida albicans [1])	MIC (Candida parapsilosis [2])	MIC (Diutina rugosa)	MIC (Aspergillus fumigatus)	MIC (Candida parapsilosis [3])	MIC (Candida tropicalis [4])	MIC (Candida parapsilosis [5])	MIC (Candida albicans [6])	MIC (Clavispora lusitaniae)	MIC (Candida albicans [7])	MIC (Candida tropicalis [8])
C[C@@H]1[C@H](O)[C@@H](C)/C=C/C=C/C=C/C=C/C=C/C=C/C=C/[C@H](O[C@@H]2O[C@H](C)[C@@H](O)[C@H](N)[C@@H]2O)C[C@@H]2O[C@](O)(C[C@@H](O)C[C@@H](O)[C@H](O)CC[C@@H](O)C[C@@H](O)CC(=O)O[C@H]1C)C[C@H](O)[C@H]2C(=O)O [AMPHOTERICIN B]	0.25 µg/mL (≈ 0.271 µM)	0.25 µg/mL (≈ 0.271 µM)	0.5 µg/mL (≈ 0.541 µM)	0.25 µg/mL (≈ 0.271 µM)	0.5 µg/mL (≈ 0.541 µM)	0.5 µg/mL (≈ 0.541 µM)	0.25 µg/mL (≈ 0.271 µM)	0.5 µg/mL (≈ 0.541 µM)	0.5 µg/mL (≈ 0.541 µM)	0.25 µg/mL (≈ 0.271 µM)	0.25 µg/mL (≈ 0.271 µM)	0.25 µg/mL (≈ 0.271 µM)	0.5 µg/mL (≈ 0.541 µM)	0.5 µg/mL (≈ 0.541 µM)
